{"data": "Measurements of several laboratories", "target": "Tyrosine-protein kinase Mer (MERTK, Homo sapiens, UniProt Q12866)", "Residues used in one study (Q12866 21-999)": "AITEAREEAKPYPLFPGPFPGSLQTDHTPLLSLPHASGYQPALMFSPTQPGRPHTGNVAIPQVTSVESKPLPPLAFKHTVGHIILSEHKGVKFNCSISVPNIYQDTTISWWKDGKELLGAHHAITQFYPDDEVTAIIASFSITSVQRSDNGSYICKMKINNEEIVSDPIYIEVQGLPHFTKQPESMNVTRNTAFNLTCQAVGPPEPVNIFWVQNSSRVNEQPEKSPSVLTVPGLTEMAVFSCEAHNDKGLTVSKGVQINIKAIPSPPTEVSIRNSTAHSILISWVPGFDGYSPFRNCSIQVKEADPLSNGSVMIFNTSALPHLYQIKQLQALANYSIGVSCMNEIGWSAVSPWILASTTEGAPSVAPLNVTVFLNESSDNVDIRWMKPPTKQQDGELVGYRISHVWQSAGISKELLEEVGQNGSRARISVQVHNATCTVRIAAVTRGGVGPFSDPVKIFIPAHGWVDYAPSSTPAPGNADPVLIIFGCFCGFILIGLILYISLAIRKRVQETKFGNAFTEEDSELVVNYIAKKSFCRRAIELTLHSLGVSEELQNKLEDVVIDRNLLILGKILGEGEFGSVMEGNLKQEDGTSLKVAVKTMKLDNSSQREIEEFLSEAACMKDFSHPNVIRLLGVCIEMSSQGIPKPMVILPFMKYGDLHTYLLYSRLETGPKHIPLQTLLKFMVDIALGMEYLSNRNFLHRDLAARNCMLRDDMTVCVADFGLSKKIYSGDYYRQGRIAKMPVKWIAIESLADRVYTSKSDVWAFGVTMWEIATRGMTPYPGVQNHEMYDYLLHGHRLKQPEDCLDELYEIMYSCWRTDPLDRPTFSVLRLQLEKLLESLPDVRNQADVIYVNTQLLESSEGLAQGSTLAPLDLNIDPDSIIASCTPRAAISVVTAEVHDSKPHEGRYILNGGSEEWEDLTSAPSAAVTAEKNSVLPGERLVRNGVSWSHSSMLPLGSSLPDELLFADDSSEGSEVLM", "note": "Protocols differ between the studies behind these lines."}
{"Structure (SMILES)": "Nc1ncc(-c2nc(N3CCOCC3)nc(N3CCOCC3)n2)c(C(F)F)n1", "assay": "binding, competition with immobilised ligand", "conditions": "10 µM", "endpoint": "remaining binding", "result": "87%"}
{"Structure (SMILES)": "Cn1cc(-c2cccc(N3CCc4c(sc5c4CC(C)(C)C5)C3=O)c2CO)cc(Nc2ccncn2)c1=O", "assay": "enzyme activity, inhibitor", "conditions": "1 µM", "endpoint": "inhibition", "result": "1%"}
{"Structure (SMILES)": "Cn1cncc1[C@@](O)(COc1ccc(C#N)cc1-c1ccc(OC(F)(F)F)cc1)c1ccc(C#N)cc1", "assay": "cell-free assay, competition with immobilised ligand", "conditions": "1 µM", "endpoint": "remaining binding", "result": "69%"}
{"Structure (SMILES)": "Cc1nn(C)cc1-c1nc2c(N3CCN(Cc4ccc(Cl)cc4)CC3)c(Cl)cnc2[nH]1", "assay": "binding, competition with immobilised ligand", "conditions": "1 µM", "endpoint": "remaining binding", "result": "100%"}
{"Structure (SMILES)": "N#CC1(c2ccccn2)CCN(Cc2cc(C(=O)O)c(=O)n3ccccc23)CC1", "assay": "cell-free assay, competition with immobilised ligand", "conditions": "1 µM", "endpoint": "remaining binding", "result": "100%"}
{"Structure (SMILES)": "COc1cc(Nc2ncc(F)c(Nc3ccc4c(n3)NC(=O)C(C)(C)O4)n2)cc(OC)c1OC", "assay": "binding, competition with immobilised ligand", "conditions": "10 µM", "endpoint": "inhibition", "result": "100%"}
{"Structure (SMILES)": "Cn1cc(-c2cc(F)cc(N3CCn4c(cc5c4CCCC5)C3=O)c2CO)cc(Nc2ccc(N3CCN(C4COC4)CC3)cn2)c1=O", "assay": "enzyme activity, inhibitor", "conditions": "0.1 µM", "endpoint": "inhibition", "result": "11%"}
{"Structure (SMILES)": "CC(C)(C)c1cc(C=C(C#N)C#N)cc(Br)c1O", "assay": "enzyme activity, inhibitor", "conditions": "0.5 µM", "endpoint": "remaining activity", "result": "97.3%"}
{"Structure (SMILES)": "C#Cc1n[nH]c2c(-c3cn(C(C)c4ccccn4)c(=O)[nH]c3=O)cc(F)cc12 (centres unmarked)", "assay": "enzyme activity, inhibitor", "conditions": "1 µM", "endpoint": "inhibition", "result": "99.6%"}
{"Structure (SMILES)": "O=c1[nH]c2ccccc2n1C1CCN(Cc2ccc(-c3[nH]c4cc5ncnc5cc4nc3-c3ccccc3)cc2)CC1", "assay": "cell-free assay", "conditions": "0.5 µM", "endpoint": "remaining signal", "result": "96.2%"}
{"Structure (SMILES)": "COc1ncccc1-c1cnn2ccc(N3CCN(C(=O)OC(C)C)CC3)nc12", "assay": "binding, competition with immobilised ligand", "conditions": "1 µM", "endpoint": "remaining binding", "result": "100%"}
